From ChEMBL document CHEMBL2380293, “Design, synthesis, and biological evaluation of novel histone deacetylase 1 inhibitors through click chemistry” (Bioorg Med Chem Lett, 2013)
Active and inactive are the calls of the source. No cut-off for these calls is given here.

Columns and labels:
[1] = molecular target: T1, Histone deacetylase 7 (Homo sapiens) (UniProt Q8WUI4); assay: Inhibition of human recombinant HDAC7 at 10 uM incubated for 10 mins prior to substrate addition measured after 60 mins by spectrophotometric analysis
T1 sequence (whole entry): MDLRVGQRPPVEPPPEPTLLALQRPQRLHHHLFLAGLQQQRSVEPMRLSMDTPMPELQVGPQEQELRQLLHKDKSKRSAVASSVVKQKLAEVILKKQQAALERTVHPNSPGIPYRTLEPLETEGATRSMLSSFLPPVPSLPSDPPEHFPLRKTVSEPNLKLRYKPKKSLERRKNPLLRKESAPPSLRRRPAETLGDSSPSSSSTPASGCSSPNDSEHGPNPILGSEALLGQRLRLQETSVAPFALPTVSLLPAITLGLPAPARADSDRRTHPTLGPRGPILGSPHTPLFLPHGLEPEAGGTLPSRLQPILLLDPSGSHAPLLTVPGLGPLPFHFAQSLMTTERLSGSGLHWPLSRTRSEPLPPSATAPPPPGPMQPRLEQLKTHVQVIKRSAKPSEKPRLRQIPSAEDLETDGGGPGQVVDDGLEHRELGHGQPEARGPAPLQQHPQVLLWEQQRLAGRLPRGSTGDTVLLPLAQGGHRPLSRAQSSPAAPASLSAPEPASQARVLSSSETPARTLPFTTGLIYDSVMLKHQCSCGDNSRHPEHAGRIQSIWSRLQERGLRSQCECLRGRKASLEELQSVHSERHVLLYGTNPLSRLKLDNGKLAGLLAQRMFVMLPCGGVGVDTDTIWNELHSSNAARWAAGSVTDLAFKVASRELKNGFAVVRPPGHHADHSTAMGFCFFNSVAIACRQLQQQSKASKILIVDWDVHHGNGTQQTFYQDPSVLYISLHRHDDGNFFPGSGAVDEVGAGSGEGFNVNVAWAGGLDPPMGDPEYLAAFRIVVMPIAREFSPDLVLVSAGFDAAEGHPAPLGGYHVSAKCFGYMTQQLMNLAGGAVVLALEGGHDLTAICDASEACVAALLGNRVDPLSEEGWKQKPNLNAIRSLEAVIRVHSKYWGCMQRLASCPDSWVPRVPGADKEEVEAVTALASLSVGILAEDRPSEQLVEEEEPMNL
How it was run: (§1)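 Enzyme IC50 values are means of three experiments, with SAHA run as the positive control. Absence of activity was judged at 10 μM.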

A549 [2] = assay: Growth inhibition of human A549 cells by MTT assay; type: functional
BGC-823 [3] = assay: Growth inhibition of human BGC823 cells by MTT assay; type: functional
DU-145 [4] = assay: Growth inhibition of human DU145 cells by MTT assay; type: functional
HeLa [5] = assay: Growth inhibition of human HeLa cells by MTT assay; type: functional
Histone deacetylase 1 [6] = molecular target: T2, Histone deacetylase 1 (Homo sapiens, UniProt Q13547); assay: Inhibition of human recombinant HDAC1 incubated for 10 mins prior to substrate addition measured after 60 mins by spectrophotometric analysis
T2 sequence (Q13547 whole entry): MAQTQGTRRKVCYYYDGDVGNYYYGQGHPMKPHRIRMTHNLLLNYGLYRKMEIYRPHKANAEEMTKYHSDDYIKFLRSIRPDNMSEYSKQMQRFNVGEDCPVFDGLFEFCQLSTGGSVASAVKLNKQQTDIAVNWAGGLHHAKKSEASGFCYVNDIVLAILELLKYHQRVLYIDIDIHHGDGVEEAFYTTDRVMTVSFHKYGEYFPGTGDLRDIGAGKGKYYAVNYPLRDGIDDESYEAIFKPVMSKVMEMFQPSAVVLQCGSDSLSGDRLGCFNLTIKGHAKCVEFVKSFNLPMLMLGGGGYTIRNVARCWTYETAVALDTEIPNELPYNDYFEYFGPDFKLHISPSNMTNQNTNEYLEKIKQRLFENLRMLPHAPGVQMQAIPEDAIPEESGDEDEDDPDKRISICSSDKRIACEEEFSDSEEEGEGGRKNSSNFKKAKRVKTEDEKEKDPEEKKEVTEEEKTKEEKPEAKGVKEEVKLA

HT-1080 [7] = assay: Growth inhibition of human HT1080 cells by MTT assay; type: functional
How it was run: (§2)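 MTT cell growth read-out, with SAHA as the positive control. GI50 values are means of three experiments. 10 μM was the concentration tested for scoring absence of activity.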

A-431 [8] = assay: Growth inhibition of human A431 cells by MTT assay; type: functional
HUVEC [9] = assay: Growth inhibition of HUVEC by MTT assay; type: functional; conditions: Homo sapiens
HeLa [10] = assay: Growth inhibition of human HeLa cells at 10 uM by MTT assay; type: functional, cell-based; how it was run: as §2
BGC-823 [11] = assay: Growth inhibition of human BGC823 cells at 10 uM by MTT assay; type: functional, cell-based; how it was run: as §2
HUVEC [12] = assay: Growth inhibition of HUVEC at 10 uM by MTT assay; type: functional, cell-based; conditions: Homo sapiens; how it was run: as §2
A549 [13] = assay: Growth inhibition of human A549 cells at 10 uM by MTT assay; type: functional, cell-based; how it was run: as §2
A-431 [14] = assay: Growth inhibition of human A431 cells at 10 uM by MTT assay; type: functional, cell-based; how it was run: as §2
DU-145 [15] = assay: Growth inhibition of human DU145 cells at 10 uM by MTT assay; type: functional, cell-based; how it was run: as §2
HT-1080 [16] = assay: Growth inhibition of human HT1080 cells at 10 uM by MTT assay; type: functional, cell-based; how it was run: as §2
Histone deacetylase 1 [17] = molecular target: T2, Histone deacetylase 1; assay: Inhibition of human recombinant HDAC1 at 10 uM incubated for 10 mins prior to substrate addition measured after 60 mins by spectrophotometric analysis; how it was run: as §1

inhibition [1] | GI50 (DU-145 [4]) | IC50 (Histone deacetylase 1 [6]) | GI50 (HT-1080 [7]; Homo sapiens, HT-1080) | Structure (SMILES) | growth inhibition (GI) (HeLa [10]) | growth inhibition (GI) (BGC-823 [11]) | growth inhibition (GI) (HUVEC [12]) | growth inhibition (GI) (A549 [13]) | further results
inactive | 1210 nM | 202 nM | 2690 nM | O=C(CCCCc1cn(Cc2ccc(-c3ccccc3)cc2)nn1)NO | – | – | – | – | GI50 (A549 [2]): 2150 nM; GI50 (BGC-823 [3]): 1800 nM; GI50 (HeLa [5]): 3720 nM; GI50 (A-431 [8]): 2990 nM; GI50 (HUVEC [9]): 5480 nM
inactive | – | 2570 nM | – | O=C(CCCCc1cn(Cc2ccccn2)nn1)NO | – | – | – | – | –
inactive | 5620 nM | 159 nM | 9940 nM | COc1ccc(Br)c(Cn2cc(CCCCC(=O)NO)nn2)c1 | inactive | inactive | inactive | inactive | growth inhibition (GI) (A-431 [14]): inactive
inactive | – | 1900 nM | – | O=C(CCCCc1cn(Cc2ccc3c(c2)OCO3)nn1)NO | – | – | – | – | –
inactive | – | 1850 nM | – | COc1ccc(Cn2cc(CCCCC(=O)NO)nn2)cc1 | – | – | – | – | –
inactive | – | 440 nM | – | O=C(CCCCc1cn(Cc2ccc(C(F)(F)F)cc2)nn1)NO | – | – | – | – | –
inactive | 7890 nM | 252 nM | 8040 nM | COc1cc(Cn2cc(CCCCC(=O)NO)nn2)cc(OC)c1 | inactive | inactive | inactive | inactive | GI50 (A-431 [8]): 6800 nM
inactive | – | 3580 nM | – | O=C(CCCCc1cn(Cc2ccccc2Br)nn1)NO | inactive | inactive | – | inactive | growth inhibition (GI) (DU-145 [15]): inactive; growth inhibition (GI) (HT-1080 [16]): inactive; growth inhibition (GI) (A-431 [14]): inactive
inactive | 7230 nM | 107 nM | 4610 nM | O=C(CCCCc1cn(Cc2ccc3ccccc3c2)nn1)NO | inactive | – | inactive | inactive | GI50 (BGC-823 [3]): 6640 nM; GI50 (A-431 [8]): 5680 nM
inactive | 1190 nM | 58 nM | 3140 nM | O=C(CCCCc1cn(Cc2cccc(-c3ccccc3)c2)nn1)NO | – | – | – | – | GI50 (A549 [2]): 1470 nM; GI50 (BGC-823 [3]): 3050 nM; GI50 (HeLa [5]): 3850 nM; GI50 (A-431 [8]): 4650 nM; GI50 (HUVEC [9]): 1130 nM
inactive | 4490 nM | 122 nM | 7690 nM | O=C(CCCCc1cn(Cc2ccc(Oc3ccccc3)cc2)nn1)NO | inactive | – | – | inactive | GI50 (BGC-823 [3]): 7770 nM; GI50 (A-431 [8]): 9030 nM
– | – | 5130 nM | – | O=C(CCCCn1cc(-c2ccccc2)nn1)NO | inactive | inactive | inactive | – | growth inhibition (GI) (DU-145 [15]): inactive; GI50 (A549 [2]): 7690 nM; growth inhibition (GI) (HT-1080 [16]): inactive; growth inhibition (GI) (A-431 [14]): inactive
inactive | – | 2210 nM | – | O=C(CCCCc1cn(Cc2ccc(Cl)cc2)nn1)NO | – | – | – | – | –
inactive | – | 1680 nM | – | O=C(CCCCc1cn(Cc2ccccc2)nn1)NO | – | – | – | – | –
inactive | – | 1050 nM | – | Cc1ccccc1Cn1cc(CCCCC(=O)NO)nn1 | – | – | – | – | –
– | – | – | – | O=C(CCCCCCC(=O)Nc1ccccc1)NO [VORINOSTAT] | – | – | – | – | GI50 (HT-1080 [7]): 4870 nM
inactive | 4060 nM | 246 nM | 10200 nM | O=C(CCCCc1cn(Cc2ccc3ccccc3n2)nn1)NO | inactive | inactive | inactive | inactive | growth inhibition (GI) (A-431 [14]): inactive
inactive | – | 645 nM | – | O=C(CCCCc1cn(Cc2ccc(F)cc2)nn1)NO | – | – | – | – | –
inactive | – | – | – | O=C(CCCCc1cn(Cc2c(Br)cc(Br)cc2Br)nn1)NO | – | – | – | – | inhibition (Histone deacetylase 1 [17]): inactive
inactive | – | 396 nM | 6650 nM | O=C(CCCCc1cn(Cc2cccc(Br)c2)nn1)NO | inactive | inactive | inactive | inactive | growth inhibition (GI) (DU-145 [15]): inactive; growth inhibition (GI) (A-431 [14]): inactive
inactive | – | 862 nM | – | COc1cc(Br)c(Cn2cc(CCCCC(=O)NO)nn2)cc1OC | inactive | inactive | inactive | inactive | growth inhibition (GI) (DU-145 [15]): inactive; growth inhibition (GI) (HT-1080 [16]): inactive; GI50 (A-431 [8]): 17300 nM
inactive | – | 1360 nM | – | O=C(CCCCc1cn(Cc2ccccc2F)nn1)NO | – | – | – | – | –
inactive | 7910 nM | 1600 nM | – | O=C(CCCCc1cn(Cc2ccc(Br)cc2)nn1)NO | inactive | inactive | – | inactive | growth inhibition (GI) (HT-1080 [16]): inactive; GI50 (A-431 [8]): 15400 nM
inactive | – | 1220 nM | – | O=C(CCCCc1cn(Cc2ccc(F)cc2F)nn1)NO | – | – | – | – | –
inactive | – | 440 nM | – | Cc1ccc(Cn2cc(CCCCC(=O)NO)nn2)cc1 | – | – | – | – | –
inactive | – | 807 nM | – | O=C(CCCCc1cn(Cc2ccccc2Cn2cc(CCCCC(=O)NO)nn2)nn1)NO | – | – | – | – | –
inactive | – | 701 nM | – | N#Cc1ccc(Cn2cc(CCCCC(=O)NO)nn2)cc1 | – | – | – | – | –
inactive | – | 269 nM | 8650 nM | Cc1cc(C)cc(Cn2cc(CCCCC(=O)NO)nn2)c1 | inactive | inactive | inactive | inactive | growth inhibition (GI) (DU-145 [15]): inactive; growth inhibition (GI) (A-431 [14]): inactive
inactive | – | 649 nM | 10200 nM | O=C(CCCCc1cn(Cc2ccc(F)c(Cl)c2)nn1)NO | inactive | inactive | inactive | inactive | growth inhibition (GI) (DU-145 [15]): inactive
inactive | 7200 nM | 601 nM | 7370 nM | CC(C)(C)c1ccc(Cn2cc(CCCCC(=O)NO)nn2)cc1 | inactive | inactive | inactive | inactive | growth inhibition (GI) (A-431 [14]): inactive
